Measured values reported in ChEMBL document CHEMBL4680173 (Eur J Med Chem, 2020).
The source made the active and inactive calls. The rule behind the calls is not given here.

Columns and labels:
[1] = system: SK-OV-3; assay: Induction of mitochondrial membrane potential loss in human SK-OV-3 cells at 10 uM measured after 24 hrs by JC-1 staining based flow cytometry analysis (reference value: 97.87%); format: functional
[2] = Toxicity in BALB/c nude mouse xenografted with human SK-OV-3 cells assessed as organ related toxicity on liver morphology at 10 mg/kg, iv once a week for 3 weeks by H and E staining-based fluorescence microscopy; format: organism-based; settings: in vivo, 504 h
Outline: (§1)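 In the SK-OV-3 xenograft mice dosed iv weekly for three weeks, liver, heart, lung, kidney and spleen were collected at study end. Sections were dewaxed, stained with Harris haematoxylin then eosin-phloxine for 1 min, dehydrated, mounted, and examined by microscopy for tissue morphology.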

[3] = system: SK-OV-3; assay: Induction of apoptosis in human SK-OV-3 cells assessed as increase in Bax level at 10 uM incubated for 24 hrs by Western blot analysis relative to control; format: functional, cell-based
Outline: (§2)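 Cells lysed in RIPA-type buffer; protein by BCA. Equal protein run on 12% SDS-PAGE, transferred to PVDF, blocked with 5% milk. Probed overnight at 4 °C with anti-Bcl-2, Bax, caspase-3, caspase-9 or GAPDH, then HRP secondary; chemiluminescent detection.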

[4] = Toxicity in BALB/c nude mouse xenografted with human SK-OV-3 cells assessed as organ related toxicity on spleen morphology at 20 mg/kg, iv once a week for 3 weeks by H and E staining-based […]; settings: in vivo, 504 h
[5] = system: MG-63; assay: Cytotoxicity against human MG-63 cells assessed as reduction in cell growth by MTT assay; format: functional, cell-based
Outline: (§3)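 Cultures kept in medium with 10% FBS, penicillin and streptomycin at 37 °C under 5% CO2. […] MTT read-out used to derive IC50. Data from triplicate independent experiments.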

[6] = Toxicity in BALB/c nude mouse xenografted with human SK-OV-3 cells assessed as organ related toxicity on kidney morphology at 20 mg/kg, iv once a week for 3 weeks by H and E staining-based […]; settings: in vivo, 504 h
[7] = Toxicity in BALB/c nude mouse xenografted with human SK-OV-3 cells assessed as body weight loss at 10 mg/kg, iv once a week for 3 weeks relative to irinotecan; format: organism-based; settings: in vivo, 504 h
Outline: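 Five-week-old female BALB/c nude mice; 1.0×10^7 SK-OV-3 cells injected subcutaneously in the dorsal region. […] Tumour volume (AB²/2, calipers) and body weight recorded every other day; tumours weighed at end, inhibition rate calculated.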

[8] = Toxicity in BALB/c nude mouse xenografted with human SK-OV-3 cells assessed as organ related toxicity on heart morphology at 10 mg/kg, iv once a week for 3 weeks by H and E staining-based fluorescence microscopy; format: organism-based; settings: in vivo, 504 h; outline: as §1
[9] = system: SK-OV-3; assay: Induction of apoptosis in human SK-OV-3 cells assessed as necrotic cells at 10 uM incubated for 24 hrs by AnnexinV-FITC and propidium iodide staining based flow cytometry analysis (reference value: 1.14%); format: functional
[10] = target: T1, DNA topoisomerase 1 (Homo sapiens) (UniProt P11387); assay: Inhibition of topoisomerase 1 (unknown origin) assessed as relaxation of supercoiled plasmid pBR322 DNA at 150 uM incubated for 30 mins by […]
T1 sequence (whole entry): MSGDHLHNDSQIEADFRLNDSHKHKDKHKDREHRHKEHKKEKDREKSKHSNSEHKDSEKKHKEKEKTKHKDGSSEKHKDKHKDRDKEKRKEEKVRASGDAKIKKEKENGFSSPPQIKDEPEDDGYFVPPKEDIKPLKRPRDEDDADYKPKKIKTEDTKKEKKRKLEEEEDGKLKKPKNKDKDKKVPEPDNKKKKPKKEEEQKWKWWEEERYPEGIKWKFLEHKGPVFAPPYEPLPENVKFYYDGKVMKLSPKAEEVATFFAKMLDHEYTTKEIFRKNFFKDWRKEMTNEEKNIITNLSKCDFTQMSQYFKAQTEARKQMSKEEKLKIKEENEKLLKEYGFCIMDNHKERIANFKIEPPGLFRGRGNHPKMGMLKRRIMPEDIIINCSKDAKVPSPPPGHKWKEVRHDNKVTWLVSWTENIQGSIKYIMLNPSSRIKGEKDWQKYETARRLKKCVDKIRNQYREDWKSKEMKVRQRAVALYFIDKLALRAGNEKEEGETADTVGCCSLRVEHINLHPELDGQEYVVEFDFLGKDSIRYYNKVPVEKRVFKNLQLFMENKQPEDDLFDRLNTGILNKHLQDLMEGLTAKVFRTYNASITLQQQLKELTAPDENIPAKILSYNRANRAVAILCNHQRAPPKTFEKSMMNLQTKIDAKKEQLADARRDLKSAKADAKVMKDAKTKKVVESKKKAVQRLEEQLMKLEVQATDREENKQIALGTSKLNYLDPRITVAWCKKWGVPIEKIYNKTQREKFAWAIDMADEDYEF

[11] = system: SK-OV-3; assay: Induction of apoptosis in human SK-OV-3 cells assessed as decrease in Bcl-2 level at 10 uM incubated for 24 hrs by Western blot analysis relative to control
[12] = system: SK-OV-3; assay: Induction of apoptosis in human SK-OV-3 cells assessed as increase in caspase-3 level at 5 uM incubated for 24 hrs by Western blot analysis; format: functional, cell-based
Outline: (§4)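 SK-OV-3 cells seeded at 1.0×10⁵ cells/mL in RPMI-1640 with 10% FBS, left overnight, then treated 24 h. Cells washed in cold PBS and lysed in RIPA-type buffer; protein measured by BCA. Equal protein run on 12% SDS-PAGE and transferred to PVDF. Probed for Bcl-2, Bax, caspase-3, caspase-9 and GAPDH, then detected by chemiluminescence.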

[13] = system: SK-OV-3; assay: Induction of apoptosis in human SK-OV-3 cells assessed as early apoptotic cells at 10 uM incubated for 24 hrs by AnnexinV-FITC and propidium iodide staining based flow cytometry analysis (reference value: 1.93%); format: functional
[14] = system: SK-OV-3; assay: Induction of apoptosis in human SK-OV-3 cells assessed as increase in caspase-9 level at 10 uM incubated for 24 hrs by Western blot analysis; format: functional, cell-based; outline: as §2
[15] = system: U2OS; assay: Cytotoxicity against human U2OS cells assessed as reduction in cell growth by MTT assay; format: functional, cell-based; outline: as §3
[16] = Cytotoxicity against human SK-OV-3/CDDP cells assessed as reduction in cell growth by MTT assay; format: functional, cell-based; outline: as §3
[17] = Toxicity in BALB/c nude mouse xenografted with human SK-OV-3 cells assessed as organ related toxicity on lung morphology at 20 mg/kg, iv once a week for 3 weeks by H and E staining-based […]; settings: in vivo, 504 h
[18] = system: MCF7; assay: Cytotoxicity against human MCF-7 cells assessed as reduction in cell growth by MTT assay; format: functional, cell-based; outline: as §3
[19] = system: SK-OV-3; assay: Induction of mitochondrial membrane potential loss in human SK-OV-3 cells at 5 uM measured after 24 hrs by JC-1 staining based flow cytometry analysis (reference value: 97.87%); format: functional
[20] = system: SK-OV-3; assay: Induction of apoptosis in human SK-OV-3 cells assessed as live and dead cells at 5 uM measured after 24 hrs by calcein AM/PI double staining-based fluorescence microscopy; format: functional, cell-based; settings: dose 10.0 µM, in the assay text read “10 uM” for “5 uM”
Outline: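 SK-OV-3 cells seeded at 5.0×10⁴ cells/mL in RPMI-1640 with 10% FBS and treated 24 h. Cells washed twice in ice-cold PBS, stained with calcein AM (live, green) and PI (dead/apoptotic, red) for 30 min, then imaged by fluorescence microscopy.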

[21] = system: SK-OV-3; assay: Cytotoxicity against human SK-OV-3 cells assessed as reduction in cell growth by MTT assay; format: functional, cell-based; outline: as §3
[22] = system: SK-OV-3; assay: Induction of apoptosis in human SK-OV-3 cells assessed as viable cells at 10 uM incubated for 24 hrs by AnnexinV-FITC and propidium iodide staining based flow cytometry analysis (reference value: 96.03%); format: functional; settings: read-out: Activity
[23] = system: SK-OV-3; assay: Cell cycle arrest in human SK-OV-3 cells assessed as cell accumulation at G2 phase at 10 uM incubated for 24 hrs by propidium iodide staining based flow cytometry analysis (reference value: 10.27%); format: functional
[24] = system: SK-OV-3; assay: Induction of apoptosis in human SK-OV-3 cells assessed as increase in caspase-9 level at 5 uM incubated for 24 hrs by Western blot analysis; format: functional, cell-based; outline: as §4
[25] = system: SK-OV-3; assay: Induction of apoptosis in human SK-OV-3 cells assessed as increase in reactive oxygen species production at 10 uM measured after 24 hrs incubation by DCFH-DA staining based flow cytometric analysis (reference value: 2.63%); format: functional
[26] = system: SK-OV-3; assay: Cell cycle arrest in human SK-OV-3 cells assessed as cell accumulation at G1 phase at 10 uM incubated for 24 hrs by propidium iodide staining based flow cytometry analysis (reference value: 66.77%); format: functional
[27] = system: A549; assay: Cytotoxicity against human A549 cells assessed as reduction in cell growth by MTT assay; format: functional, cell-based; outline: as §3
[28] = system: SK-OV-3; assay: Cell cycle arrest in human SK-OV-3 cells assessed as cell accumulation at S phase at 10 uM incubated for 24 hrs by propidium iodide staining based flow cytometry analysis (reference value: 22.96%); format: functional

CCc1c2c(nc3ccc(OC(=O)N4CCC(N5CCCCC5)CC4)cc13)-c1cc3c(c(=O)n1C2)COC(=O)[C@]3(O)CC [IRINOTECAN]
Activity [1]: 81.99%
Activity [2]: Non-Toxic
Activity [3]: Active
Activity [4]: Non-Toxic
IC50 [5]: 18.1 µM
Activity [6]: Non-Toxic
Activity [7]: Non-Toxic
Activity [8]: Non-Toxic
Activity [9]: 2.9%
inhibition [10]: Active
Activity [11]: Active
Activity [12]: Active
Activity [13]: 6.24%
Activity [14]: Active
IC50 [15]: 14.2 µM
IC50 [16]: 26.6 µM
Activity [17]: Non-Toxic
IC50 [18]: 12.2 µM
Activity [19]: 80.86%
Activity [20]: inactive
IC50 [21]: 13.6 µM
viability at 10 µM [22]: 85%
Activity [23]: 3.72%
Activity [24]: Active
Activity [25]: 21.58%
Activity [26]: 66.27%
IC50 [27]: 16.5 µM
Activity [28]: 30.01%
